Results collected from several papers.
Protocols differ between the studies behind these lines.
Target: 5-hydroxytryptamine receptor 2B (HTR2B, Homo sapiens, UniProt P41595)

Structure (SMILES) | test | setting | quantity | value
N#Cc1cc(Cn2c(N3CCCC3)nc3ccccc32)ccc1F | ligand displacement | 10 µM | inhibition | 30.4%
Nc1ccc(-c2ccncc2)cc1NC(=O)N1CCCC1 | ligand displacement, radioligand | 10 µM | inhibition | 14%
CCN(CC)c1ccc(C2Nc3ccc(C(=O)c4ccccc4)cc3NC3=C2C(=O)CC(C)(C)C3)cc1 (centres unmarked) | ligand displacement, radioligand | 10 µM | inhibition | 50%
C#CCOCCOCCOc1ccc2c3c1C1CCCC1N3CCNC2 (racemic) | ligand displacement, radioligand | 10 µM | inhibition | ~70%
O=C(Nc1ccc(S(=O)(=O)N2CCC(Cl)CC2)cc1)c1ccc([N+](=O)[O-])o1 | ligand displacement, radioligand | 10 µM | inhibition | 8%
O=C(c1ccc(F)cc1)N(Cc1ccccc1)C1CCCCC1 | cell-free assay, radioligand | 10 µM | inhibition | 20%
O=C1N=C(N2CCCCN2)S/C1=C\c1ccc(F)cc1O | ligand displacement, radioligand | 10 µM | inhibition | < 10%
Clc1cccc(OC[C@@H]2CN(CCN3CCc4ccccc43)CCO2)c1 | calcium signal, agonist, fluorescence | – | Emax | 71.2%
O=C(c1ccc(Cl)cc1)N(Cc1ccccc1)C1CCCCC1 | ligand displacement, radioligand | 10 µM | inhibition | 19.9%
CCCNc1nc2ccccc2n1Cc1ccc(Cl)cc1 | ligand displacement | 10 µM | inhibition | 96.3%
O=C(O)c1cc(-c2ccc(C3CCNCC3)cc2)c2ccc(-c3ccc(C(F)(F)F)cc3)cc2c1 | ligand displacement | 10 µM | inhibition | 7.95%
CCN(Cc1ccccc1C(F)(F)F)C(=O)C1CCN(S(=O)(=O)c2ccc3[nH]ncc3c2)CC1 | ligand displacement, radioligand | 10 µM | inhibition | 32%
Cc1ncc(-c2cc(Cl)ccc2F)cc1-n1c(=O)n(CC(N)=O)c2ccccc21 | ligand displacement | 10 µM | inhibition | 72%
Ic1cccc2cnccc12 | ligand displacement, radioligand | 10 µM | inhibition | 79%
